How the values were obtained:
MCF7 [1] = test: Cytotoxicity against human MCF7 cells assessed as reduction in cell viability after 72 hrs by MTS assay; type: functional, cell-based; settings: MCF7, 72 h
Outline: (§1)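 Cells kept in DMEM with 10% FBS at 37 °C, 5% CO2. Proliferation read by MTS (CellTiter 96 AQueous One) 72 h after exposure across a concentration range. IC50 is the concentration giving 50% proliferation inhibition. Triplicate wells, three independent experiments, mean ± SD.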

MCF7 [2] = test: Cytotoxicity against human MCF7 cells assessed as reduction in cell viability at 20 uM after 72 hrs by MTS assay relative to control; type: functional
Outline: (§2)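 Cells grown in DMEM with 10% FBS at 37 °C, 5% CO2, exposed to 20 μM for 72 h. Proliferation read by MTS and inhibition expressed relative to vehicle. ≥50% inhibition counted as active. Triplicate wells, three independent experiments.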

HCT-116 [3] = test: Cytotoxicity against human HCT116 cells assessed as reduction in cell viability after 72 hrs by MTS assay; type: functional, cell-based; settings: HCT-116, 72 h; outline: as §1
HCT-116 [4] = test: Cytotoxicity against human HCT116 cells assessed as reduction in cell viability at 20 uM after 72 hrs by MTS assay relative to control; type: functional; outline: as §2
HeLa = test: Cytotoxicity against human HeLa cells assessed as reduction in cell viability after 72 hrs by MTS assay; type: functional, cell-based
Outline: (§3)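 MTS (CellTiter 96 AQueous One) proliferation read after 72 h of exposure across a concentration range. IC50 is the concentration giving 50% proliferation inhibition. Triplicate determinations in three independent experiments, mean ± SD.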

HT-29 = test: Cytotoxicity against human HT-29 cells assessed as reduction in cell viability after 72 hrs by MTS assay; type: functional, cell-based; settings: HT-29, 72 h; outline: as §3
MCF-10A = test: Cytotoxicity against human MCF10A cells assessed as reduction in cell viability after 72 hrs by MTS assay; type: cell-based; outline: as §3
A549 = test: Cytotoxicity against human A549 cells assessed as reduction in cell viability after 72 hrs by MTS assay; type: functional, cell-based; settings: A549, 72 h; outline: as §3
MDA-MB-231 = test: Cytotoxicity against human MDA-MB-231 cells assessed as reduction in cell viability after 72 hrs by MTS assay; type: functional, cell-based; settings: MDA-MB-231, 72 h; outline: as §3

SMILES	IC50 (MCF7 [1]) [µM]	Activity (MCF7 [2])	IC50 (HCT-116 [3]) [µM]	Activity (HCT-116 [4])	IC50 (HeLa) [µM]	IC50 (HT-29) [µM]	IC50 (MCF-10A) [µM]	IC50 (A549) [µM]	IC50 (MDA-MB-231) [µM]
O=C(/C=C/c1nc2ccccc2c(=O)[nH]1)c1ccccc1	4.09	>=50%	5.47	>=50%	–	–	–	–	–
Nc1ccc(C(=O)/C=C/c2nc3ccccc3c(=O)[nH]2)cc1	> 20	< 50%	> 20	< 50%	–	–	–	–	–
COc1cc(C(=O)/C=C/c2nc3ccccc3c(=O)[nH]2)ccc1O	6.05	>=50%	4.58	>=50%	–	–	–	–	–
O=C(/C=C/c1ccncc1)c1nc2ccccc2c(=O)[nH]1	> 20	< 50%	> 20	>=50%	–	–	–	–	–
COc1ccc(/C=C/C(=O)c2nc3ccccc3c(=O)[nH]2)cc1	> 20	< 50%	> 20	< 50%	–	–	–	–	–
O=C(/C=C/c1ccc(Br)cc1)c1nc2ccccc2c(=O)[nH]1	> 20	>=50%	> 20	>=50%	–	–	–	–	–
O=C(/C=C/c1ccccc1)c1nc2ccccc2c(=O)[nH]1	> 20	>=50%	> 20	< 50%	–	–	–	–	–
COc1ccccc1/C=C/C(=O)c1nc2ccccc2c(=O)[nH]1	> 20	>=50%	> 20	< 50%	–	–	–	–	–
O=C(/C=C/c1ccccn1)c1nc2ccccc2c(=O)[nH]1	> 20	>=50%	> 20	>=50%	–	–	–	–	–
COc1cccc(/C=C/C(=O)c2nc3ccccc3c(=O)[nH]2)c1	15.5	>=50%	14.7	>=50%	–	–	–	–	–
COc1cc(C(=O)/C=C/c2nc3ccccc3c(=O)[nH]2)cc(OC)c1OC	13.9	>=50%	12.8	>=50%	–	–	–	–	–
COc1ccc(/C=C/C(=O)c2nc3ccccc3c(=O)[nH]2)c(OC)c1	> 20	< 50%	> 20	< 50%	–	–	–	–	–
COc1cc(/C=C/C(=O)c2nc3ccccc3c(=O)[nH]2)cc(OC)c1	16.8	>=50%	15.8	>=50%	–	–	–	–	–
O=c1[nH]cc(F)c(=O)[nH]1 [FLUOROURACIL]	–	–	–	–	> 20	9.99	> 20	15	> 20
COc1ccc(C(=O)/C=C/c2nc3ccccc3c(=O)[nH]2)c(OC)c1	4.49	>=50%	4.08	>=50%	12.7	8.77	9.14	15.5	14.3
O=C(/C=C/c1nc2ccccc2c(=O)[nH]1)c1ccc(C(F)(F)F)cc1	> 20	< 50%	> 20	< 50%	–	–	–	–	–
COc1cc(OC)c(C(=O)/C=C/c2nc3ccccc3c(=O)[nH]2)c(OC)c1	5.02	>=50%	5.57	>=50%	–	–	–	–	–
O=C(/C=C/c1nc2ccccc2c(=O)[nH]1)c1ccc(Cl)c(Cl)c1	8.21	>=50%	17	>=50%	–	–	–	–	–
O=C(/C=C/c1ccc(F)cc1)c1nc2ccccc2c(=O)[nH]1	> 20	>=50%	15.2	>=50%	–	–	–	–	–

SMILES	IC50 (MCF7 [1]) [µM]	Activity (MCF7 [2])	IC50 (HCT-116 [3]) [µM]	Activity (HCT-116 [4])	IC50 (HeLa) [µM]	IC50 (HT-29) [µM]	IC50 (MCF-10A) [µM]	IC50 (A549) [µM]	IC50 (MDA-MB-231) [µM]
O=C(/C=C/c1cccs1)c1nc2ccccc2c(=O)[nH]1	> 20	>=50%	> 20	>=50%	–	–	–	–	–
O=C(/C=C/c1cccnc1)c1nc2ccccc2c(=O)[nH]1	> 20	>=50%	> 20	>=50%	–	–	–	–	–
COc1ccc(C(=O)/C=C/c2nc3ccccc3c(=O)[nH]2)cc1	10.2	>=50%	10	>=50%	–	–	–	–	–
O=C(/C=C/c1nc2ccccc2c(=O)[nH]1)c1ccc(F)cc1	> 20	< 50%	> 20	< 50%	–	–	–	–	–
Cc1ccc(C(=O)/C=C/c2nc3ccccc3c(=O)[nH]2)c(C)c1	4.5	>=50%	4.77	>=50%	9.55	12.5	5.47	13.3	15.3
N#Cc1ccc(/C=C/C(=O)c2nc3ccccc3c(=O)[nH]2)cc1	> 20	>=50%	19.8	>=50%	–	–	–	–	–
O=C(/C=C/c1nc2ccccc2c(=O)[nH]1)c1ccc(Br)cc1	3.75	>=50%	4.74	>=50%	16.1	> 20	11.3	19.5	18.3
COc1ccc(/C=C/C(=O)c2nc3ccccc3c(=O)[nH]2)cc1OC	> 20	< 50%	> 20	< 50%	–	–	–	–	–
COc1ccccc1C(=O)/C=C/c1nc2ccccc2c(=O)[nH]1	4.3	>=50%	3.91	>=50%	13.4	6.71	5.26	13.7	15.7
COc1cccc(C(=O)/C=C/c2nc3ccccc3c(=O)[nH]2)c1	12.9	>=50%	12	>=50%	–	–	–	–	–
O=C(/C=C/c1nc2ccccc2c(=O)[nH]1)c1ccc(O)cc1	4.92	>=50%	4.11	>=50%	9.44	10.7	6.12	15.1	16.5
O=C(/C=C/c1ccc(Cl)cc1)c1nc2ccccc2c(=O)[nH]1	> 20	>=50%	15.6	>=50%	–	–	–	–	–
Cc1ccc(/C=C/C(=O)c2nc3ccccc3c(=O)[nH]2)cc1	> 20	< 50%	> 20	>=50%	–	–	–	–	–
O=C(/C=C/c1ccc([N+](=O)[O-])cc1)c1nc2ccccc2c(=O)[nH]1	> 20	>=50%	13.2	>=50%	–	–	–	–	–
O=C(/C=C/c1nc2ccccc2c(=O)[nH]1)c1ccc(Cl)cc1	6.09	>=50%	6.1	>=50%	–	–	–	–	–
O=C(/C=C/c1ccco1)c1nc2ccccc2c(=O)[nH]1	> 20	>=50%	> 20	>=50%	–	–	–	–	–
Cc1ccc(C(=O)/C=C/c2nc3ccccc3c(=O)[nH]2)cc1	9.44	>=50%	5.75	>=50%	–	–	–	–	–
COc1cc(/C=C/C(=O)c2nc3ccccc3c(=O)[nH]2)cc(OC)c1OC	> 20	< 50%	> 20	>=50%	–	–	–	–	–
Cc1ccccc1C(=O)/C=C/c1nc2ccccc2c(=O)[nH]1	4.2	>=50%	4.14	>=50%	10.4	6.45	6.19	13.3	10.5

From ChEMBL document CHEMBL4325909, “Synthesis and evaluation of chalcone analogues containing a 4-oxoquinazolin-2-yl group as potential anti-tumor agents” (Eur J Med Chem, 2019)
